Assay outcomes deposited in PubChem BioAssay by several laboratories.
An excerpt weighted towards active compounds, which were near 2.6% of everything screened.
NadD block: inhibitors of Staphylococcus aureus NadD | 360,000 tested, 0.78% active | inhibition, % at 20 µM | purified NadD enzyme, colorimetric absorbance read-out; in the data active = inhibition above about 26%
HCV core dimer: HCV core protein dimerization inhibition | TR-FRET GST/Flag-core106 dimerization, 1536-well | inhibition, % at 5 µM | 300,000 tested, 0.33% active;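 active = inhibition above the mean of all tested compounds plus 3 SD, set per screening campaign, cut at about 45% in these data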
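Assay system: tagged HCV core106 pair (GST and Flag); medium: KF-containing HEPES buffer, pH 7.45, DTT, CHAPS, BSA; also added: Eu donor and XL665 acceptor anti-tag antibodies; dosing: 5 µM single dose; timing: compound-protein-antibody incubation 4 h at 22.5 °C; signal: TR-FRET 671 and 617 nm emission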
rCAG binder: r(CAG) repeat RNA binding. inhibition, % at 3 µM. AID 651821. 370,000 tested, 1.3% active. TO-PRO-1 dye displacement fluorescence;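 active = inhibition above the plate cutoff, the mean of all test compounds on that plate plus 3 SD, cut at about 35% in these data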;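 also: 0% = DMSO alone and 100% = 100 µM mitoxantrone as full dye displacement; higher means more dye released from RNA so lower well fluorescence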
ABHD5 PLIN5 PPI: ABHD5-PLIN5 protein interaction inhibition | Q00G26+Q8WTS1 | Split G. princeps luciferase complementation, luminescence, 4 h | inhibition, % at 4 µM | 360,000 tested, 0.78% active | AID 602281;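 active = inhibition above the mean inhibition across every tested compound plus 3 SD, cut at about 22% in these data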;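 also: 0% = DMSO only wells and the 100% control is not disclosed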
ABHD5 PLIN5 conf: confirmation of human ABHD5-PLIN5 interaction inhibitors; biochemical ABHD5-PLIN5 interaction, luminescence; shares compounds with ABHD5 PLIN5 PPI; inhibition, % at 4 µM; AID 651612; 2,200 tested, 67% active; in the data active = inhibition above about 23%;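 also: 0% = DMSO vehicle wells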
HNF4 counter: HNF4 split-luciferase signal hit, counter-screen; AID 651674; inhibition, % at 4 µM; 2,200 tested, 77% active; shares compounds with ABHD5 PLIN5 PPI; HNF4 dimerization, luminescence, biochemical;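 active = mean inhibition across replicate wells exceeding the computed hit threshold, cut at about 13% in these data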;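 also: light from luciferase halves that rejoin when HNF4 fusion proteins dimerize; 0% = DMSO only wells and the 100% control is not given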
Target sequence (P41235 whole entry, looked up, the tested form may be a part): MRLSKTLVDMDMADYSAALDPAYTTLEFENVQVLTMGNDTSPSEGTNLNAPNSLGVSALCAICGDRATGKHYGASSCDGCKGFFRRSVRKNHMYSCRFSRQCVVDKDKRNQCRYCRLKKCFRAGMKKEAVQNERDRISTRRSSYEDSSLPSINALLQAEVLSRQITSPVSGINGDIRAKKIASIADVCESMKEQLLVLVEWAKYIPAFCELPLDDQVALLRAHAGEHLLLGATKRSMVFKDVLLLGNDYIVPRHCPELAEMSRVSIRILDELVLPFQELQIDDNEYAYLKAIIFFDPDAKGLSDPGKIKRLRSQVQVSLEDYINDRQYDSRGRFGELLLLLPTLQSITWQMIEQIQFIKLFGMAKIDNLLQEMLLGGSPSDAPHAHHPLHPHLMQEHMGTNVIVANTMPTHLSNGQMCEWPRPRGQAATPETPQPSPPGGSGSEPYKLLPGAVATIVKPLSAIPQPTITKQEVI
* marks the source's active call; other numbers are inactive results; / = not tested or not shown.

SMILES	NadD block	HCV core dimer	rCAG binder	ABHD5 PLIN5 PPI	ABHD5 PLIN5 conf	HNF4 counter
C=C1C(=O)[C@]23C[C@H]1CCC2[C@@]1(C)C(C[C@@H]3O)[C@](C)(C(=O)OC)CC[C@@H]1O (some centres undefined)	-7.8	/	-1.0	38.8*	66.8*	107.9*
Cc1ccc(C(=O)Nc2ccc3c(c2)OCCO3)c(Cl)c1	-0.1	1.0	2.9	5.2	/	/
O=C1NC[C@H](CCCCN2CCN(CCc3ccccc3)C(=O)C2=O)N(Cc2ccccc2)C1=O	5.9	/	1.9	2.4	/	/
COc1ccc(CCNC(=O)c2cccs2)cc1OC	-4.1	-4.2	-2.3	7.4	/	/
COc1ccc(OC)c2sc(Cl)nc12	-4.4	2.8	-2.9	109.4*	2.9	1.5
COc1ccc(S(=O)(=O)Nc2cccc3c2O[C@H](CN(C)Cc2ccccc2)[C@@H](C)CN([C@H](C)CO)C3=O)cc1	6.7	/	-5.9	-4.4	/	/
CCOC(=O)[C@]12CCCC=C1N(CCc1ccc(Cl)cc1)C(=O)[C@@H]2CC(=O)NCCC(C)C	/	/	1.8	/	/	/
CCCCn1nnnc1C1(C)CCC(=O)N1CCCn1ccnc1 (centres undefined)	4.9	/	0.6	58.6*	46.5*	46.0*
CC(C)CN1C(=O)c2ccc(NC(=O)c3cccs3)cc2C1=O	-7.6	3.8	4.1	-4.0	/	/
CN(C)Cc1csc(NC(=O)Nc2cccc(Cl)c2)n1	-1.1	/	21.5	15.0	/	/
COC(=O)c1ccc(NC(=O)c2nc(S(=O)(=O)Cc3cccc(C)c3)ncc2Cl)cc1	-8.3	0.1	7.5	44.3*	92.0*	95.2*
C#CCN(C[C@@H]1[C@@H](OC(=O)NCc2ccccc2F)[C@@H](OC(=O)NCc2ccccc2F)Cn2c(=O)n(CCCCCC)c(=O)n21)S(=O)(=O)c1ccc(C)cc1	4.9	/	17.9	-7.0	/	/
COc1ccc(C(O)c2nc(-c3ccccc3C)cs2)cc1 (centres undefined)	-5.1	/	1.5	2.3	/	/
CCc1ccc2c(c1)/C(=C/C(=O)c1cccs1)C(=O)N2	4.3	-1.3	21.0	83.3*	90.2*	96.1*
CCCCOCCCNC(=O)C[C@@H]1C[C@@]2(C(=O)OCC)CCCC=C2N(Cc2ccc(Cl)cc2Cl)C1=O	-2.7	/	3.8	-0.3	/	/
COC(=O)[C@]12C[C@H](CC(=O)NCC3CCCCC3)C(=O)N(Cc3cccc4ccccc34)C1=C[C@H](C(C)(C)C)O[C@@H]2C	/	/	4.8	/	/	/
O=C(CSc1c2c(nc3cc(Cl)ccc13)CCCC2)NCCCN1CCOCC1	-1.6	5.8	-9.9	20.1	/	/
Cc1nc(NCCc2ccc(S(N)(=O)=O)cc2)c2c3c(sc2n1)CCC3	11.9	6.8	6.1	0.5	/	/
Oc1c(C(c2ccccc2)N2CCOCC2)ccc2ccccc12 (centres undefined)	18.1	/	15.2	39.6*	102.2*	105.9*
O=C(O)/C=C/C(=O)Nc1ccc(O)cc1	-0.9	1.0	-1.8	-2.2	/	/
CN(C)S(=O)(=O)c1cccc(NC(=O)COC(=O)/C=C/c2ccco2)c1	4.4	7.6	12.7	24.9*	21.5	27.3*
Cc1ccc2c(c1)C(=O)C(=O)N2Cc1ccc(C(F)(F)F)cc1	-1.4	/	3.1	41.6*	35.6*	39.7*
COc1ccc(NC(=O)c2cc(C3CCCCN3C(=O)c3ccccc3)on2)c(C)c1 (centres undefined)	-4.8	/	0.1	-8.9	/	/
CCCC(=O)NC(c1ccco1)c1cc([N+](=O)[O-])c2cccnc2c1O (centres undefined)	6.7	-1.3	15.2	35.0*	16.7	24.4*
C#CCN(C[C@@H]1[C@@H](OC(=O)NC2CCCC2)[C@@H](OC(=O)NC2CCCC2)Cn2c(=O)ccc(=O)n21)S(=O)(=O)c1ccc(C)cc1	0.7	/	2.1	37.8*	64.3*	24.4*
SMILES	NadD block	HCV core dimer	rCAG binder	ABHD5 PLIN5 PPI	ABHD5 PLIN5 conf	HNF4 counter
CCC1CSC(Nc2ccc(C(=O)/C=C/c3ccc(Br)cc3)cc2)=N1 (centres undefined)	7.3	-4.8	3.0	23.8*	51.9*	38.8*
Cc1ccc2cccc(NC(=S)NC(=O)c3ccccc3)c2n1	-1.5	8.6	10.9	3.6	/	/
O=[N+]([O-])c1cc(C(F)(F)F)cc([N+](=O)[O-])c1Sc1n[nH]c(C(F)(F)F)n1	-5.8	-5.4	3.7	45.2*	75.3*	56.3*
CCC[C@@H](CN1CCC[C@H]1CN1C(N)=NC[C@@H]1Cc1ccccc1)N1C[C@@H]([C@H](C)CC)N(CCc2ccc(Cl)c(Cl)c2)C1=N	6.0	/	/	25.7*	11.7	2.6
O=C(O)C(C(=O)/C=C/c1ccco1)=C1SCCS1	6.5	20.5	15.8	44.8*	21.4	30.6*
N#C/C(=C\c1ccccc1)C(=O)N1CCN(c2ccccc2F)CC1	-1.0	7.0	0.0	37.9*	51.9*	38.5*
CCCC(=O)N1CCC[C@]2(CC[C@H](CCC(=O)OCC)O2)C1	/	/	1.6	/	/	/
CC1=C2N=C(N)N(Cc3ccccc3)C(Cc3ccccc3)C2n2c(=O)n(-c3ccccc3)c(=O)n2C1 (centres undefined)	/	/	15.3	/	/	/
